# Assay results as given in ChEMBL document CHEMBL3272138, “Prostaglandins and congeners. 16. Synthesis and bronchodilator activity of dl-11-doexy-3-thiaprostaglandins” (1977).
# Columns and labels:
# Canis familiaris [1] = test: Bronchodilatory activity in anesthetized dog assessed as inhibition of pilocarpine-induced bronchospasms at 0.016 to 0.032 ug/kg administered through aerosol 15 mins post challenge measured up to 1 hr; format: functional, Canis lupus familiaris
# Outline: (§1)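 In anesthetized dogs, a long-lasting bronchospasm was induced by pilocarpine, 400 µg/kg injection then 4 µg/kg/min perfusion, requiring an airway resistance increase of at least 200–300% over resting. After a 15-min control period, the compound was delivered by ultrasonic aerosol. Inhibition of bronchoconstriction was followed for the 1-h experiment.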
# Cavia porcellus [2] = test: Bronchodilator activity in iv dosed Hartley guinea pig assessed as inhibition of serotonin-induced bronchoconstriction administered 2 mins post serotonin challenge as 3 to 4 doses in 15 mins interval; format: functional
# Outline: (§2)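 Guinea pigs under urethane anesthesia, gallamine-paralyzed and artificially ventilated (60 strokes/min). Bronchospasm was evoked by iv acetylcholine (40–150), histamine (5.6–22.5) or serotonin (7.5–30 μg/kg), giving a 20–50 cm water rise in tracheal pressure, every 5 min. Three or four log-spaced iv doses (esters in 10% aqueous ethanol) were given at 15-min intervals, with ≥4 animals per spasmogen. ED50 (–50% variation of the first spasm) came from a semilog regression; if never reached, ED50 > maximal dose.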
# Cavia porcellus [3] = test: Bronchodilator activity in iv dosed Hartley guinea pig assessed as inhibition of histamine-induced bronchoconstriction administered 2 mins post histamine challenge as 3 to 4 doses in 15 mins interval; format: functional; outline: as §2
# Cavia porcellus [4] = test: Bronchodilator activity in iv dosed Hartley guinea pig assessed as inhibition of acetylcholine-induced bronchoconstriction administered 2 mins post acetylcholine challenge as 3 to 4 doses in 15 mins interval; format: functional; settings: for ED50: Cavia porcellus, Hartley, iv; outline: as §2
# Cavia porcellus [5] = test: Bronchodilator activity in Hartley guinea pig assessed as inhibition of serotonin-induced bronchoconstriction at 3.2 mg/kg, iv administered 2 mins post serotonin challenge as 3 to 4 doses in 15 mins interval; format: functional
# Outline: (§3)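 Urethane (1.5 g/kg ip) anesthetized, gallamine-curarized, ventilated guinea pigs. Spasms were induced by 12-s iv jugular injections every 5 min to raise tracheal pressure 20–50 cm water: acetylcholine 40–150, histamine 5.6–22.5, or serotonin 7.5–30 μg/kg. The drug was given iv over 1 min, 2 min after three stable control spasms. Salts were given as such and esters in 10% aqueous ethanol. Spasm amplitude was expressed as percent variation vs control, with ≥4 animals per spasmogen.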
# Cavia porcellus [6] = test: Bronchodilator activity in Hartley guinea pig assessed as inhibition of histamine-induced bronchoconstriction at 3.2 mg/kg, iv administered 2 mins post histamine challenge as 3 to 4 doses in 15 mins interval; format: functional; outline: as §3
# Cavia porcellus [7] = test: Bronchodilator activity in Hartley guinea pig assessed as inhibition of acetylcholine-induced bronchoconstriction at 3.2 mg/kg, iv administered 2 mins post acetylcholine challenge as 3 to 4 doses in 15 mins interval; format: functional; outline: as §3
# Canis familiaris [8] = test: Bronchodilatory activity in anesthetized dog assessed as inhibition of pilocarpine-induced bronchospasms at 16 to 32 ug/kg administered through aerosol 15 mins post challenge measured up to 1 hr; format: functional, Canis lupus familiaris
# Outline: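 Anesthetized dogs receive a pilocarpine injection of 400 µg/kg, followed by a pilocarpine perfusion of 4 µg/kg/min, to produce a long-acting bronchospasm. Airway resistance must rise to at least 200-300% of the resting value. After a 15-min control period, compound is given by ultrasonic aerosol. Read-out is percent inhibition of the pilocarpine bronchoconstriction, followed over the 1 h experiment.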
# Canis familiaris [9] = test: Bronchodilatory activity in anesthetized dog assessed as inhibition of pilocarpine-induced bronchospasms compound administered through aerosol 15 mins post challenge measured up to 1 hr; format: functional; settings: Canis lupus familiaris, inhaled or nasal; outline: as §1
Structure (SMILES),ED50 (Cavia porcellus [2]) [mg/kg],ED50 (Cavia porcellus [3]) [mg/kg],ED50 (Cavia porcellus [4]) [mg/kg],inhibition in vivo at 3.2 mg/kg (Cavia porcellus [5]) [%],inhibition in vivo at 3.2 mg/kg (Cavia porcellus [7]) [%],further results
CCCCCC(O)/C=C/C1C(O)CC(=O)C1CCCCCCC(=O)O (stereo unspecified),–,–,–,–,–,inhibition (INH) (Canis familiaris [1]): 70%
CCCCC[C@](C)(O)/C=C/C1CCC(=O)[C@@H]1CCCCSCC(=O)O (mixture of isomers),0.0054,0.00185,0.0193,–,–,–
CCCCC[C@H](O)/C=C/C1CCC(=O)C1CCCCCCC(=O)O (mixture of isomers),0.000397,0.0034,0.032,–,–,–
CCCCC(C)(C)[C@@H](O)/C=C/C1CCC(=O)[C@@H]1CCCCSCC(=O)O (mixture of isomers),0.032,0.324,–,–,–,–
CCCCC(C)(C)[C@H](O)/C=C/C1CCC(=O)[C@@H]1CCCCCCC(=O)O (mixture of isomers),0.0259,0.00417,0.0429,–,–,–
CCCCC[C@@H](O)/C=C/C1CCC(=O)[C@@H]1CCCCCSCC(=O)O (mixture of isomers),–,–,–,< 50,< 50,inhibition in vivo at 3.2 mg/kg (Cavia porcellus [6]): < 50%
CC(C)NC[C@H](O)c1ccc(O)c(O)c1 [LEVISOPRENALINE],–,–,–,–,–,inhibition (INH) (Canis familiaris [8]): 80%
CCCCC[C@H](O)/C=C/C1CCC(=O)[C@@H]1CCCCCSCC(=O)O (mixture of isomers),–,–,–,< 50,< 50,inhibition in vivo at 3.2 mg/kg (Cavia porcellus [6]): < 50%
CCCCC[C@@H](O)/C=C/C1CCC(=O)[C@@H]1CCCCSCC(=O)O (mixture of isomers),0.0233,0.0113,–,–,–,MED50 (Cavia porcellus [4]): 0.2 mg/kg
CCCCC[C@H](O)/C=C/C1CCC(=O)[C@@H]1CCCSCC(=O)O (mixture of isomers),–,–,–,< 50,< 50,inhibition in vivo at 3.2 mg/kg (Cavia porcellus [6]): < 50%
CCCCC[C@](C)(O)/C=C/C1CCC(=O)[C@@H]1CCCCCCC(=O)O (mixture of isomers),0.00699,0.00424,–,–,–,MED50 (Cavia porcellus [4]): 0.0032 mg/kg
CCCCC[C@](C)(O)/C=C/C1CCC(=O)[C@@H]1CCCSCC(=O)O (mixture of isomers),–,2.99,–,< 50,< 50,–
CCCCC(C)(C)[C@H](O)/C=C/C1CCC(=O)[C@@H]1CCCCSCC(=O)O (mixture of isomers),0.0523,0.0242,0.604,–,–,–
CCCCC[C@H](O)/C=C/C1CCC(=O)[C@@H]1CCCCSCC(=O)O (mixture of isomers),0.00129,0.00507,0.00514,–,–,ED50 (Canis familiaris [9]): 0.0016 mg/kg
CCCCC(C)(C)[C@H](O)/C=C/C1CCC(=O)[C@@H]1CCCCCSCC(=O)O (mixture of isomers),–,–,–,< 50,< 50,inhibition in vivo at 3.2 mg/kg (Cavia porcellus [6]): < 50%
